Data reported in ChEMBL document CHEMBL1128464, “Synthesis and antiproliferative and antiviral activity of 2'-deoxy-2'-fluoroarabinofuranosyl analogs of the nucleoside antibiotics toyocamycin and sangivamycin” (J Med Chem, 1995).
Values joined by “and” are separate entries in the source; they are usually repeats but may differ in a detail not shown here. Identical values can stand only once.

Key:
HFF [1] = test: Visual cytotoxicity scored on HFF cells at time of HCMV plaque enumeration; assay type: functional, cell-based; conditions: Homo sapiens
How it was run: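 Stationary HFF cells, uninfected cells in HCMV plaque assay plates scored by microscopic inspection at plaque enumeration (7–10 days); IC50.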

Human alphaherpesvirus 1 [2] = test: Antiviral activity in Herpes simplex virus-1 assayed by ELISA in quadruplicate wells; assay type: functional, organism-based
Human betaherpesvirus 5 [3] = test: antiviral activity in Human cytomegalovirus by plaque assay (HCMV); assay type: functional, organism-based
Human betaherpesvirus 5 [4] = test: antiviral activity in Human cytomegalovirus by plaque assay given as yield; assay type: functional
KB = test: cell growth inhibition was determined in KB cells in quadruplicate assays; assay type: functional, cell-based; conditions: Homo sapiens
L1210 [5] = test: Antiproliferative activity in L1210 Murine Leukemia in vitro expressed as Growth rate in the presence of compound; assay type: functional, Mus musculus; set-up: concentration or dose not given beside the values
L1210 [6] = test: antiproliferative activity in L1210 Murine Leukemia in vitro expressed as concentration required to decrease growth rate to 50% of control; assay type: functional, cell-based; conditions: Mus musculus
How it was run: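 L1210 cells in static suspension, Fischer's medium with 10% heat-inactivated horse serum; cell counts at 0, 48, 96 h over a concentration series; IC50 is the concentration lowering growth rate (treated doublings as % of control) to 50% of control.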

CCRF-CEM [7] = test: Visual cytotoxicity scored on CEM cells at time of RT assay; conditions: Homo sapiens
CCRF-CEM [8] = test: cytotoxicity in CEM-SS cells by [3H]Thd uptake; assay type: functional, cell-based; conditions: Homo sapiens
How it was run: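 [3H]dThd incorporation into acid-precipitable DNA of CEM-SS cells; IC50 from regression of % inhibition on log concentration; triplicate assays.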

CCRF-CEM [9] = test: cytotoxicity in CEM-SS cells by visual inspection; assay type: functional, cell-based; conditions: Homo sapiens
Human alphaherpesvirus 1 [10] = test: Antiviral activity as 50% inhibitory concentration against HSV-1; assay type: functional, organism-based
How it was run: (§1)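 Plaque reduction in HFF monolayers; HSV-1 E-377, HSV-2 MS or VZV Ellen, 20–50 PFU, 1 h adsorption at 37 °C; serial 5-fold drug dilutions in agarose overlay (extra overlay days 3 and 6 for VZV); neutral red staining at 3 days (HSV) or 10 days (VZV); plaques counted; duplicate assays.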

Human alphaherpesvirus 2 = test: Antiviral activity as 50% inhibitory concentration against HSV-2; assay type: functional, organism-based; how it was run: as §1
HFF [11] = test: Cytotoxicity in human foreskin fibroblast (HFF) stationary by MTT assay; assay type: functional, cell-based
How it was run: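 MTT assay on stationary HFF cells; drug in half-log10 dilutions; incubated one to three population doublings in 5% CO2; viable cells read at 570 nm; % inhibition vs control; IC50 from regression; duplicate assays.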

HFF [12] = test: Cytotoxicity in human foreskin fibroblast (HFF) stationary cells as neutral red uptake; assay type: functional, cell-based
Human alphaherpesvirus 3 = test: antiviral activity as 50% inhibitory concentration against VZV; assay type: functional, organism-based; how it was run: as §1

SMILES: N#Cc1c(Br)n([C@H]2O[C@H](CO)[C@@H](O)[C@@H]2F)c2ncnc(N)c12
- IC50 (HFF [1]): 55 µM
- IC50 (Human alphaherpesvirus 1 [2]): > 100 µM
- IC50 (Human betaherpesvirus 5 [3]): 3.2 µM
- IC90 (Human betaherpesvirus 5 [4]): > 100 µM
- IC50 (KB): > 150 µM
- Growth rate (L1210 [5]): 45%
- IC50 (L1210 [6]): 90 µM
- IC50 (CCRF-CEM [7]): > 100 µM

SMILES: N#Cc1c(Br)n([C@@H]2O[C@H](CO)[C@@H](O)[C@@H]2F)c2ncnc(N)c12
- IC50 (HFF [1]): 21 µM
- IC50 (Human alphaherpesvirus 1 [2]): > 100 µM
- IC50 (Human betaherpesvirus 5 [3]): 12 µM
- IC90 (Human betaherpesvirus 5 [4]): 7 µM
- IC50 (KB): 144 µM
- Growth rate (L1210 [5]): 21%
- IC50 (L1210 [6]): 66 µM
- IC50 (CCRF-CEM [7]): 33 µM

SMILES: N#Cc1cn([C@H]2O[C@H](CO)[C@@H](O)[C@@H]2F)c2ncnc(N)c12
- IC50 (HFF [1]): 100 µM
- IC50 (Human alphaherpesvirus 1 [2]): 46 µM
- IC50 (Human betaherpesvirus 5 [3]): 16 µM
- IC90 (Human betaherpesvirus 5 [4]): 100 µM
- IC50 (KB): > 100 µM
- Growth rate (L1210 [5]): 98%
- IC50 (CCRF-CEM [7]): > 100 µM

SMILES: NC(=O)c1cn([C@@H]2O[C@H](CO)[C@@H](O)[C@@H]2F)c2ncnc(N)c12
- IC50 (CCRF-CEM [8]): 0.193 µM
- IC50 (CCRF-CEM [9]): 0.4 µM
- IC50 (HFF [1]): 5.5 µM
- IC50 (Human alphaherpesvirus 1 [10]): 0.03 µM and 0.0037 µM
- IC50 (Human alphaherpesvirus 1 [2]): 0.47 µM
- IC50 (Human alphaherpesvirus 2): 0.03 µM
- IC50 (Human betaherpesvirus 5 [3]): 0.025 µM
- IC90 (Human betaherpesvirus 5 [4]): 0.075 µM
- IC50 (HFF [11]; Homo sapiens, HFF): 0.13 µM
- IC50 (HFF [11]; hff): 0.16 µM
- IC50 (HFF [12]): 6.7 µM
- IC50 (KB): 1.9 µM
- Growth rate (L1210 [5]): 9%
- IC50 (L1210 [6]): 3.2 µM
- IC50 (Human alphaherpesvirus 3): 0.003 µM
- IC50 (CCRF-CEM [7]): 0.4 µM

SMILES: NC(=S)c1cn([C@@H]2O[C@H](CO)[C@@H](O)[C@@H]2F)c2ncnc(N)c12
- IC50 (HFF [1]): 3.1 µM
- IC50 (Human alphaherpesvirus 1 [2]): 8.7 µM
- IC50 (Human betaherpesvirus 5 [3]): 0.22 µM
- IC90 (Human betaherpesvirus 5 [4]): 1.5 µM
- IC50 (KB): 3 µM
- Growth rate (L1210 [5]): 5%
- IC50 (L1210 [6]): 5 µM
- IC50 (CCRF-CEM [7]): 2 µM

SMILES: N#Cc1cn([C@@H]2O[C@H](CO)[C@@H](O)[C@@H]2F)c2ncnc(N)c12
- IC50 (HFF [1]): 6.8 µM
- IC50 (Human alphaherpesvirus 1 [2]): 6.5 µM
- IC50 (Human betaherpesvirus 5 [3]): 1 µM
- IC90 (Human betaherpesvirus 5 [4]): 1.1 µM
- IC50 (KB): 8.8 µM
- Growth rate (L1210 [5]): 11%
- IC50 (L1210 [6]): 39 µM
- IC50 (CCRF-CEM [7]): 33 µM

SMILES: Nc1nc2c(ncn2COC(CO)CO)c(=O)[nH]1 [GANCICLOVIR]
- IC50 (HFF [1]): > 100 µM
- IC90 (Human betaherpesvirus 5 [4]): 1.6 µM
- IC50 (KB): > 100 µM

SMILES: Cc1cn([C@H]2C[C@H](N=[N+]=[N-])[C@@H](CO)O2)c(=O)[nH]c1=O [ZIDOVUDINE]
- IC50 (HFF [1]): > 100 µM
